Laboratory results taken from ChEMBL document CHEMBL2069244 (Bioorg Med Chem Lett, 2012).
Calls of active or inactive are those of the source. The rule behind the calls is not given here.

Columns and labels:
Mus musculus [1] = experiment: Anticonvulsant activity in mouse assessed as protection against maximal electroshock-induced seizures at 30 mg/kg, ip after 4 hrs; assay type: functional, organism-based; design: dose 30 mg/kg
Outline: (§1)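 Mice dosed ip in 30% polyethylene glycol. Corneas pretreated with 1% tetracaine, then 60 Hz alternating current (50 mA) applied for 0.2 s via corneal electrodes. Protection means absence of the hindlimb tonic extensor component. Scored as number protected/number tested.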

Mus musculus [2] = experiment: Anticonvulsant activity in mouse assessed as protection against maximal electroshock-induced seizures at 300 mg/kg, ip after 0.5 hrs; assay type: functional, organism-based; design: dose 300 mg/kg; outline: as §1
Mus musculus [3] = experiment: Anticonvulsant activity in mouse assessed as protection against subcutaneous pentylenetetrazole-induced seizures at 300 mg/kg, ip after 0.5 hrs; assay type: functional, organism-based; design: dose 300 mg/kg
Mus musculus [4] = experiment: Anticonvulsant activity in ip dosed mouse assessed as protection against 32mA-induced seizure measured after 0.25 to 0.5 hrs by 6Hz psychomotor seizure test
Mus musculus [5] = experiment: Anticonvulsant activity in mouse assessed as protection against maximal electroshock-induced seizures at 30 mg/kg, ip after 0.5 hrs; assay type: functional, organism-based; design: dose 30 mg/kg; outline: as §1
Mus musculus [6] = experiment: Anticonvulsant activity in mouse assessed as protection against maximal electroshock-induced seizures at 100 mg/kg, ip after 0.5 hrs; assay type: functional, organism-based; design: dose 100 mg/kg; outline: as §1
Mus musculus [7] = experiment: Anticonvulsant activity in mouse assessed as protection against subcutaneous pentylenetetrazole-induced seizures at 100 mg/kg, ip after 4 hrs; assay type: functional, organism-based; design: dose 100 mg/kg
Mus musculus [8] = experiment: Anticonvulsant activity in mouse assessed as protection against subcutaneous pentylenetetrazole-induced seizures at 30 mg/kg, ip after 0.5 hrs; assay type: functional, organism-based; design: dose 30 mg/kg
Mus musculus [9] = experiment: Anticonvulsant activity in mouse assessed as protection against subcutaneous pentylenetetrazole-induced seizures at 30 mg/kg, ip after 4 hrs; assay type: functional, organism-based; design: dose 30 mg/kg
Mus musculus [10] = experiment: Protective index, ratio of TD50 for neurotoxicity in ip dosed mouse to ED50 for anticonvulsant activity in mouse by 6Hz psychomotor seizure test; assay type: functional
Outline: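 Mice dosed ip in 30% polyethylene glycol. TD50 comes from rotorod toxicity at 6 rpm (three falls in 1 min). ED50 comes from 6 Hz, 32 mA seizure protection. Both are from probit analysis with 95% confidence intervals, and the index is TD50/ED50.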

Mus musculus [11] = experiment: Anticonvulsant activity in mouse assessed as protection against maximal electroshock-induced seizures at 100 mg/kg, ip after 4 hrs; assay type: functional, organism-based; design: dose 100 mg/kg; outline: as §1
Mus musculus [12] = experiment: Anticonvulsant activity in mouse assessed as peak time to protect against electrically-induced seizure at 100 mg/kg, ip by 6Hz psychomotor seizure test; assay type: functional; conditions: route intraperitoneal
Outline: (§2)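 Mice dosed ip in 30% polyethylene glycol, then given a 6 Hz, 32 mA corneal stimulus. Animals lacking the minimal clonic phase and stereotyped automatistic behaviours count as protected. Data are number protected/number tested at each time after dosing.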

Mus musculus [13] = experiment: Anticonvulsant activity in mouse assessed as protection against subcutaneous pentylenetetrazole-induced seizures at 300 mg/kg, ip after 4 hrs; assay type: functional, organism-based; design: dose 300 mg/kg
Mus musculus [14] = experiment: Anticonvulsant activity in mouse assessed as protection against subcutaneous pentylenetetrazole-induced seizures at 100 mg/kg, ip after 0.5 hrs; assay type: functional, organism-based; design: dose 100 mg/kg
Mus musculus [15] = experiment: Anticonvulsant activity in mouse assessed as protection against maximal electroshock-induced seizures at 300 mg/kg, ip after 4 hrs; assay type: functional, organism-based; design: dose 300 mg/kg; outline: as §1
Mus musculus [16] = experiment: Anticonvulsant activity in mouse assessed as protection against maximal electroshock-induced seizures at 100 mg/kg, ip after 0.25 hrs; assay type: functional, organism-based; design: dose 100 mg/kg; outline: as §1
Mus musculus [17] = experiment: Anticonvulsant activity in mouse assessed as protection against maximal electroshock-induced seizures at 100 mg/kg, ip after 1 hrs; assay type: functional, organism-based; design: dose 100 mg/kg; outline: as §1
Mus musculus [18] = experiment: Anticonvulsant activity in mouse assessed as protection against maximal electroshock-induced seizures at 100 mg/kg, ip after 6 hrs; assay type: functional, organism-based; design: dose 100 mg/kg; outline: as §1
Mus musculus [19] = experiment: Anticonvulsant activity in mouse assessed as protection against maximal electroshock-induced seizures at 100 mg/kg, ip after 2 hrs; assay type: functional, organism-based; design: dose 100 mg/kg; outline: as §1
Mus musculus [20] = experiment: Neurotoxicity in mouse at 100 mg/kg, ip after 1 hrs by 6Hz psychomotor seizure test; assay type: toxicity, organism-based; design: dose 100 mg/kg, route intraperitoneal; conditions: in vivo
Outline: (§3)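 Mice dosed ip in 30% polyethylene glycol and placed on a rotorod at 6 rpm. An animal is scored toxic if it falls off three times within 1 min.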

Mus musculus [21] = experiment: Neurotoxicity in mouse at 100 mg/kg, ip after 4 hrs by 6Hz psychomotor seizure test; assay type: toxicity, organism-based; design: dose 100 mg/kg, route intraperitoneal; conditions: in vivo; outline: as §3
Mus musculus [22] = experiment: Neurotoxicity in mouse at 100 mg/kg, ip after 2 hrs by 6Hz psychomotor seizure test; assay type: toxicity, organism-based; design: dose 100 mg/kg, route intraperitoneal; conditions: in vivo; outline: as §3
Mus musculus [23] = experiment: Neurotoxicity in mouse at 100 mg/kg, ip after 0.25 hrs by 6Hz psychomotor seizure test; assay type: toxicity, organism-based; design: dose 100 mg/kg, route intraperitoneal; conditions: in vivo; outline: as §3
Mus musculus [24] = experiment: Neurotoxicity in mouse at 100 mg/kg, ip after 0.5 hrs by 6Hz psychomotor seizure test; assay type: toxicity, organism-based; design: dose 100 mg/kg, route intraperitoneal; conditions: in vivo; outline: as §3
Mus musculus [25] = experiment: Neurotoxicity in mouse at 300 mg/kg, ip after 0.5 hrs by 6Hz psychomotor seizure test; assay type: toxicity, organism-based; design: dose 300 mg/kg, route intraperitoneal; conditions: in vivo; outline: as §3
Mus musculus [26] = experiment: Anticonvulsant activity in mouse assessed as protection against 32mA-induced seizure at 100 mg/kg, ip after 0.25 hrs by 6Hz psychomotor seizure test; assay type: functional, organism-based; design: dose 100 mg/kg; outline: as §2
Mus musculus [27] = experiment: Anticonvulsant activity in mouse assessed as protection against 32mA-induced seizure at 100 mg/kg, ip after 0.5 hrs by 6Hz psychomotor seizure test; assay type: functional, organism-based; design: dose 100 mg/kg; outline: as §2
Mus musculus [28] = experiment: Neurotoxicity in mouse at 30 mg/kg, ip after 4 hrs by 6Hz psychomotor seizure test; assay type: toxicity, organism-based; design: dose 30 mg/kg, route intraperitoneal; conditions: in vivo; outline: as §3
Mus musculus [29] = experiment: Neurotoxicity in mouse at 100 mg/kg, ip after 6 hrs by 6Hz psychomotor seizure test; assay type: toxicity, organism-based; design: dose 100 mg/kg, route intraperitoneal; conditions: in vivo; outline: as §3
Mus musculus [30] = experiment: Anticonvulsant activity in mouse assessed as protection against 32mA-induced seizure at 100 mg/kg, ip after 1 hr by 6Hz psychomotor seizure test; assay type: functional, organism-based; design: dose 100 mg/kg; outline: as §2
Mus musculus [31] = experiment: Anticonvulsant activity in mouse assessed as protection against 32mA-induced seizure at 100 mg/kg, ip after 4 hrs by 6Hz psychomotor seizure test; assay type: functional, organism-based; design: dose 100 mg/kg; outline: as §2
Mus musculus [32] = experiment: Neurotoxicity in mouse at 30 mg/kg, ip after 0.5 hrs by 6Hz psychomotor seizure test; assay type: toxicity, organism-based; design: dose 30 mg/kg, route intraperitoneal; conditions: in vivo; outline: as §3
Mus musculus [33] = experiment: Anticonvulsant activity in mouse assessed as protection against 32mA-induced seizure at 100 mg/kg, ip after 2 hrs by 6Hz psychomotor seizure test; assay type: functional, organism-based; design: dose 100 mg/kg; outline: as §2
Mus musculus [34] = experiment: Neurotoxicity in mouse at 300 mg/kg, ip after 4 hrs by 6Hz psychomotor seizure test; assay type: toxicity, organism-based; design: dose 300 mg/kg, route intraperitoneal; conditions: in vivo; outline: as §3
Mus musculus [35] = experiment: Anticonvulsant activity in mouse assessed as protection against maximal electroshock-induced seizures at 30 mg/kg, ip after 1 hr; assay type: functional, organism-based; design: dose 30 mg/kg; outline: as §1
Mus musculus [36] = experiment: Anticonvulsant activity in mouse assessed as protection against maximal electroshock-induced seizures at 30 mg/kg, ip after 6 hrs; assay type: functional, organism-based; design: dose 30 mg/kg; outline: as §1
Mus musculus [37] = experiment: Anticonvulsant activity in mouse assessed as protection against maximal electroshock-induced seizures at 30 mg/kg, ip after 2 hrs; assay type: functional, organism-based; design: dose 30 mg/kg; outline: as §1
Mus musculus [38] = experiment: Anticonvulsant activity in mouse assessed as protection against maximal electroshock-induced seizures at 30 mg/kg, ip after 0.25 hrs; assay type: functional, organism-based; design: dose 30 mg/kg; outline: as §1

SMILES	Activity (Mus musculus [1])	Activity (Mus musculus [2])	Activity (Mus musculus [3])	ED50 (Mus musculus [4]) [mg/kg]	Activity (Mus musculus [5])	Activity (Mus musculus [6])	Activity (Mus musculus [7])	Activity (Mus musculus [8])	Activity (Mus musculus [9])	Ratio TD50/ED50 (Mus musculus [10])	Activity (Mus musculus [11])	Time (Mus musculus [12]) [h]	Activity (Mus musculus [13])	Activity (Mus musculus [14])	Activity (Mus musculus [15])	Activity (Mus musculus [16])	Activity (Mus musculus [17])	Activity (Mus musculus [20])	Activity (Mus musculus [21])	Activity (Mus musculus [24])	also measured
CC(C)c1cc(C(O)C(F)(F)F)cc(Br)c1O (configuration not stated)	inactive	inactive	inactive	112	inactive	inactive	inactive	inactive	inactive	3.6	inactive	0.5	inactive	inactive	inactive						
CCC(C)c1cc(C(O)C(F)(F)F)cc(Br)c1O (configuration not stated)	inactive	Active	inactive		inactive	inactive	inactive	inactive	inactive	1.7	inactive	0.5	inactive	inactive	inactive	inactive	inactive				
CCC(C)c1cc(C(O)C(F)(F)F)ccc1O (configuration not stated)	inactive	Active	Active	53.9	inactive	inactive	inactive	inactive	inactive	1.6	inactive	0.5	inactive	inactive	inactive						
CCC(C)c1cc(C(O)C(F)(F)F)cc(C(C)CC)c1O (configuration not stated)				73																	
CC(C)c1cccc(C(C)C)c1O [PROPOFOL]				38.6																	
CC(C)c1cc(C(O)C(F)(F)F)ccc1O (configuration not stated)	inactive	Active	Active	84.1	inactive	inactive	inactive	inactive	inactive	1.9	inactive	0.25	Active	inactive	Active	inactive	inactive				Activity (Mus musculus [18]): inactive; Activity (Mus musculus [19]): inactive
CCCc1cc(C(O)C(F)(F)F)cc(Br)c1O (configuration not stated)	inactive	inactive	inactive		inactive	inactive	inactive	inactive	inactive		inactive		inactive	inactive	inactive			Non-toxic	Non-toxic	Non-toxic	Activity (Mus musculus [22]): Non-toxic; Activity (Mus musculus [23]): Non-toxic
Cc1cc(C(O)C(F)(F)F)ccc1O (configuration not stated)		Active	inactive		inactive	inactive	inactive	inactive	inactive		inactive		inactive	inactive	Active	inactive	inactive	Non-toxic	Non-toxic	Non-toxic	Activity (Mus musculus [25]): Non-toxic; Activity (Mus musculus [26]): inactive; Activity (Mus musculus [18]): inactive; Activity (Mus musculus [27]): inactive; Activity (Mus musculus [28]): Non-toxic; Activity (Mus musculus [29]): Non-toxic; Activity (Mus musculus [22]): Non-toxic; Activity (Mus musculus [19]): inactive; Activity (Mus musculus [23]): Non-toxic; Activity (Mus musculus [30]): Active; Activity (Mus musculus [31]): inactive; Activity (Mus musculus [32]): Non-toxic; Activity (Mus musculus [33]): inactive; Activity (Mus musculus [34]): Non-toxic
CCCc1cc(C(O)C(F)(F)F)ccc1O (configuration not stated)	inactive	Active	Active		inactive	inactive	inactive	inactive	inactive		inactive		inactive	inactive	Active			Non-toxic	Non-toxic	Non-toxic	Activity (Mus musculus [35]): inactive; Activity (Mus musculus [36]): inactive; Activity (Mus musculus [28]): Non-toxic; Activity (Mus musculus [29]): Non-toxic; Activity (Mus musculus [37]): inactive; Activity (Mus musculus [22]): Non-toxic; Activity (Mus musculus [38]): inactive; Activity (Mus musculus [23]): Non-toxic; Activity (Mus musculus [32]): Non-toxic; Activity (Mus musculus [34]): Non-toxic
CCc1cc(C(O)C(F)(F)F)ccc1O (configuration not stated)	inactive	inactive	inactive		inactive	inactive	inactive	inactive	inactive		inactive		inactive	inactive	inactive				Non-toxic	Non-toxic	Activity (Mus musculus [25]): Non-toxic; Activity (Mus musculus [26]): inactive; Activity (Mus musculus [27]): inactive; Activity (Mus musculus [28]): Non-toxic; Activity (Mus musculus [30]): inactive; Activity (Mus musculus [31]): inactive; Activity (Mus musculus [32]): Non-toxic; Activity (Mus musculus [33]): inactive; Activity (Mus musculus [34]): Non-toxic
